Source: publication PMC5018460 (Bioorganic & medicinal chemistry letters, 2016)

Key:
HIV-1 IN (WT) = HIV-1 IN (WT) (Human immunodeficiency virus type 1 group M subtype B, UniProt P12497); experiment: biochemical
A128T mutant HIV-1 IN = A128T mutant HIV-1 IN (Human immunodeficiency virus type 1 group M subtype B, UniProt P12497, A1275T); experiment: HTRF-based aberrant IN multimerization assay, A128T mutant IN; assay type: biochemical
HIV-1 integrase (IN) = HIV-1 integrase (IN) (Human immunodeficiency virus type 1 group M subtype B, UniProt P12497); experiment: HTRF-based LEDGF/p75-dependent integration assay; assay type: biochemical; details: for activity in the LEDGF/p75-dependent integration assay: at concentrations up to 100 μM
How it was run: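 Homogeneous time-resolved fluorescence read-out of integration in the presence of LEDGF/p75. Reactions run in neutral buffer, so carboxylic acid test compounds are present as the carboxylate anion. The format is said to detect integrase inhibitors acting by different mechanisms.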

Compound | IC50 (HIV-1 IN (WT)) [µM] | IC50 (A128T mutant HIV-1 IN) [µM] | IC50 (HIV-1 integrase (IN)) [µM] | activity in the LEDGF/p75-dependent integration assay (HIV-1 integrase (IN))
Cn1c(C(OC(C)(C)C)C(=O)O)c(-c2ccc3c(c2)CCCO3)c2ccccc21 (stereo not drawn) [Compound 5c] | 16.1 ± 2 | 16 ± 1.4 |  | 
Cn1c(CC(OC(C)(C)C)C(=O)O)c(-c2ccccc2)c2ccccc21 (stereo not drawn) [Compound 10] |  |  | > 100 | failed to show any activity
COc1ccc(-n2c(C(OC(C)(C)C)C(=O)O)c(C)c3ccccc32)cc1 (stereo not drawn) [Compound 15] |  |  | > 100 | failed to show any activity
